Reference: ChEMBL document CHEMBL1125525, “5'-Azido-delta 8-THC: a novel photoaffinity label for the cannabinoid receptor” (1992)

Tests used:
Assay type in all cases: functional
[1] = species on record: Mus musculus; assay: Percent inhibition measured in terms of the maximum possible effect (MPE)on latency by mouse tail-flick assay
Procedure, shortened: (§1)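 Male ICR mice dosed intravenously; same animals scored for decreased locomotor activity (sedation), ring immobility (catalepsy), hypothermia and tail-flick antinociception. Dose-response data analysed by ANOVA; ED50 (mg/kg) with 95% confidence limits as potency, maximum effect as efficacy: percent inhibition of locomotion, change in °C for hypothermia, percent immobility for catalepsy, percent maximum possible effect on tail-flick latency.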

[2] = test system: Mus musculus; assay: Compound was evaluated by in vivo administration for Percent inhibition of locomotion in mice; procedure, shortened: as §1
[3] = test system: Mus musculus; assay: Induction of ring immobility (catalepsy), measured by in vivo administration of drug in mouse; procedure, shortened: as §1
[4] = species on record: Mus musculus; assay: Antinociception measured in terms of the maximum possible effect (MPE)on latency by mouse tail-flick assay; procedure, shortened: as §1
[5] = test system: Mus musculus; assay: Compound was evaluated by in vivo administration for its ability to produce hypothermia (change in temperature); procedure, shortened: as §1
[6] = test system: Mus musculus; assay: Compound was evaluated by in vivo administration for its ability to produce sedation; procedure, shortened: as §1
[7] = test system: Mus musculus; assay: Compound was evaluated by in vivo administration for percent inhibition of locomotion in mice; procedure, shortened: as §1

Structure (SMILES)	Inhibition [1]	Inhibition [2]	ED50 [3]	Immobility [3]	ED50 [4]	ED50 [5]	ED50 [6]	Inhibition [7]
CC1=CC[C@@H]2[C@@H](C1)c1c(O)cc(CCCCCN=[N+]=[N-])cc1OC2(C)C	100%	73%	0.8 mg/kg	57%	0.1 mg/kg	0.8 mg/kg	0.2 mg/kg	
CCCCCc1cc(O)c2c(c1)OC(C)(C)[C@@H]1CC=C(C)C[C@@H]21 [DELTA-8-TETRAHYDROCANNABINOL]	100%		5.2 mg/kg	58%	1.5 mg/kg		1.9 mg/kg	79%
